According to PMC12062462 (Nature Communications, 2025):

How the values were obtained:
[1] = system: L929 cells (TNF-α-induced necroptosis); assay: Necroptosis induction and inhibition assay in L929; assay type: cell-based, mouse; details: Mus musculus, L929, read-out: EC50^L929 against TNF-α-induced necroptosis, mouse TNF-α (20 ng/mL) and zVAD (10 μM), CCK-8
[2] = system: HT29 cells (TNF-α-induced necroptosis); assay: Necroptosis induction and inhibition assay in HT29; assay type: cell-based, human; details: Homo sapiens, HT-29, read-out: EC50^HT29 against TNF-α-induced necroptosis, zVAD (20 μM), human TNF-α (40 ng/mL), Smac mimetic SM-164 (100 nM), CCK-8
[3] = system: L929 RIPK3-/- + RIPK3 K51A cells; assay: Cell viability assay with or without zVAD, L929 RIPK3-/- + RIPK3 K51A; assay type: cell-based, mouse; details: 1.6 μM, without zVAD
How it was run: (§1)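 L929 cells were grown in MEM with 10% FBS. RIPK3 was knocked out by CRISPR/Cas9 (sgRNA against mouse RIPK3), and knockout was confirmed by sequencing and immunoblot. Knockout lines with or without re-expressed RIPK3 K51A or K51A/R69H were seeded at 10,000–20,000 cells/well and left to attach for 24 h. Cells were exposed to test compound alone or with zVAD for 18–20 h. Viability was read by CCK-8 (1–2 h, 37 °C, A450). Three experiments in triplicate; CC50 by nonlinear regression.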

[4] = system: L929 RIPK3-/- + RIPK3 K51A/R69H cells; assay: Cell viability assay with or without zVAD, L929 RIPK3-/- + RIPK3 K51A/R69H; assay type: cell-based, mouse
How it was run: as §1

[5] = system: caspase 3 activity in L929 cell lysates; assay: Caspase 3 activity in L929 cell lysates; assay type: cell-based, mouse
How it was run: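 L929 cells were cultured 12 h in 12-well plates, then exposed to test compound or DMSO for 0, 1, 2, 3 or 4 h. Protein was measured by BCA. Lysate was incubated with Ac-DEVD-pNA overnight at 37 °C and read at A405 minus blank. Three experiments, each in triplicate.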

[6] = system: caspase 3 and caspase 8 cleavage in L929 cells; assay: Western blot of caspase 3 and caspase 8 cleavage in L929 cells; assay type: cell-based, mouse; details: L929, 3 hours
How it was run: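 L929 cells in 12-well plates at about 80% confluency were exposed for 3 h to test compound, DMSO or medium, each with 10 µM zVAD. Cells were lysed at room temperature in a Triton X-100/Tris-based 1× SDS sample buffer and boiled 10 min. Proteins were run on 15% SDS-PAGE and blotted to PVDF. Membranes were blocked in 5% milk and probed for caspase 3 and caspase 8 cleavage overnight at 4 °C. Three independent experiments.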

RIPK3-RIPK1 interaction = RIPK3-RIPK1 interaction (Mus musculus, UniProt Q9QZL0); assay: RIPK1 immunoprecipitation; assay type: cell-based; details: L929, 10 µM, 5 hours
Sequence of RIPK3-RIPK1 interaction (Q9QZL0 whole entry): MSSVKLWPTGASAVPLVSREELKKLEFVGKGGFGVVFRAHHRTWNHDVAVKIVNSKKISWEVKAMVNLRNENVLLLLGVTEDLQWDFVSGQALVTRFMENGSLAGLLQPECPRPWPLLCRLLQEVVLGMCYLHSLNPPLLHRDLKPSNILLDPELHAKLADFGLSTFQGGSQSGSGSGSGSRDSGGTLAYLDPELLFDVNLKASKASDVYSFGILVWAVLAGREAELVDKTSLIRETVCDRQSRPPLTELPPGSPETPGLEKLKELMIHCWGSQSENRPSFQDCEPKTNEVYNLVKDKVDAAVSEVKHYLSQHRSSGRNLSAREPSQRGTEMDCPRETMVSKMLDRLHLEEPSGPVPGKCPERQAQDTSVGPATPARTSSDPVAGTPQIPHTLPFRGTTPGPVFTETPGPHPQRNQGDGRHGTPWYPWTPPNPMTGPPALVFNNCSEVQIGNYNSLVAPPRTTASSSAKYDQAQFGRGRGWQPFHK
How it was run: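 Lysates were cleared at 17,000 g for 15 min at 4 °C, and an input sample was kept. Lysate was incubated with anti-RIPK1 antibody on protein A/G magnetic beads for 2 h at 4 °C. Co-precipitated RIPK3 was detected by Western blot. Normalized quantification came from three independent experiments.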

mRIPK3^KD R69H = mRIPK3^KD R69H (Mus musculus, UniProt Q9QZL0, C111A/R69H); assay: Size-exclusion chromatography; details: protein 10 mg/mL, compound 1 mM
Sequence of mRIPK3^KD R69H (Q9QZL0 1-313 R69H/C111A): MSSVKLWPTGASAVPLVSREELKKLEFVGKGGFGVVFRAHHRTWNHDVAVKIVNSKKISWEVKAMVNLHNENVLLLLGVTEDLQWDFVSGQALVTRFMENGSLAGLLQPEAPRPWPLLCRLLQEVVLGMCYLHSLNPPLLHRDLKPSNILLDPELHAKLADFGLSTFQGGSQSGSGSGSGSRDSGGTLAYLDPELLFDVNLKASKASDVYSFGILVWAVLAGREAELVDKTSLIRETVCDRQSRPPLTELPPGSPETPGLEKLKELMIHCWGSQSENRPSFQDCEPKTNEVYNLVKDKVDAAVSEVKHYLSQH
How it was run: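 Mouse RIPK3 kinase domain 1-313 (C111A/R69H, C-terminal 10×His) was expressed in Sf-9 cells by baculovirus, with 10 µM test compound or DMSO added to the lysate. Ni-NTA eluate was concentrated to 10 mg/mL, incubated with 1 mM compound and centrifuged at 17,000 g for 15 min. It was then run on Superdex 200 Increase 10/300 in 25 mM Tris pH 8.0, 150 mM NaCl, 5 mM DTT plus 10 µM compound. Three independent runs.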

panel of 291 kinases = details: 1 µM, overlapping panel of 272 kinases; ref 30 (Mandal et al., 2014); cited from earlier work
RIPK3-mediated apoptosis = details: cited from earlier work

| Compound | EC50 [1] | EC50 [2] | viability of cells expressing the ATPase-inactive RIPK3 K51A mutant [3] | apoptosis in cells expressing RIPK3 K51A and R69H double mutation [4] | concentration at which caspase 3 is activated [5] | activation of the apoptotic pathway: cleavage of caspase 8 and caspase 3 (Western blot) [6] | interaction between RIPK3 and RIPK1 (co-immunoprecipitation) (RIPK3-RIPK1 interaction) | elution position of mRIPK3^KD R69H in complex with inhibitor (mRIPK3^KD R69H) | number of kinases inhibited by >65% (panel of 291 kinases) | concentration triggering RIPK3-mediated apoptosis relative to EC50 (RIPK3-mediated apoptosis) |
| --- | --- | --- | --- | --- | --- | --- | --- | --- | --- | --- |
| CC(C)S(=O)(=O)c1ccc2nccc(Nc3ccc4scnc4c3)c2c1 [GSK'872, reference compound] | 3.6 µM | 7.9 µM | significantly reduces the viability | does not cause such apoptosis | 5 µM | cleavage of caspase 8 and caspase 3 | enhances the interaction between RIPK3 and RIPK1 | aligns with a monomer | 13 kinases |  |
| GSK'840 |  |  |  |  |  |  |  |  |  | approximately twice their EC50 values |
